Screening results (PubChem BioAssay)
NR2E3 ag-1 – agonists of human NR2E3 nuclear receptor. CHO-S Gal4-NCOR/VP16-NR2E3 two-hybrid, luciferase. 360,000 tested, 0.35% active. inhibition of corepressor binding, % at 3.98 µM;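 active = inhibition above the mean of all tested compounds plus 3 SD, cut at about 70% in these data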;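 also: higher means lower luciferase signal from less NR2E3 corepressor binding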
NR2E3 ag-2 – activates human photoreceptor nuclear receptor NR2E3. Q9Y5X4. GST-NR2E3/biotin-RetCOR TR-FRET, 1536-well. inhibition of corepressor binding, % at 4.78 µM. 320,000 tested, 0.12% active;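 active = percent inhibition above the cutoff of mean plus 3 SD of all tested compounds, set per screening campaign, cut at about 20% in these data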
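System: GST-tagged NR2E3 plus biotinylated RetCOR corepressor; Amount: 1.35 nM GST-tagged NR2E3 final; Dosing: single nominal compound dose of 4.8 µM; Schedule: 5 h incubation at 4 °C; Technique: TR-FRET with europium anti-GST and streptavidin-D2, 340 nm excitation; Controls: biotin wells as high control, 0.6% DMSO wells as low control.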
ADAM10 inh – inhibits human ADAM10; O14672; recombinant ADAM10, EDANS/DABCYL FRET peptide cleavage, 3 h; inhibition, % at 7 µM; 370,000 tested, 0.62% active;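 active = inhibition above a per-campaign cutoff equal to the mean of compounds falling between control-based bounds plus 3 SD, cut at about 20% in these data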
JMJD2C inh – blocks human GASC-1 demethylase activity. 330,000 tested, 0.069% active. GST-JMJD2C(1-420) H3K9me3 demethylation, DELFIA europium. inhibition, % at 2.35 µM;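 active = more than half of a compound's replicate wells show inhibition beyond 50%, single wells judged on their own value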;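 also: signal counts dimethyl H3K9 product captured on neutravidin plate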
ADAM17 inh – inhibits human ADAM17. P78536. recombinant ADAM17, EDANS/DABCYL FRET peptide cleavage. inhibition, % at 6.95 µM. 370,000 tested, 0.83% active;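 active = inhibition above the mean of compounds lying between control limits plus 3 SD, set per campaign, cut at about 8.5% in these data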
Target sequence (P78536 215-824 limits assumed): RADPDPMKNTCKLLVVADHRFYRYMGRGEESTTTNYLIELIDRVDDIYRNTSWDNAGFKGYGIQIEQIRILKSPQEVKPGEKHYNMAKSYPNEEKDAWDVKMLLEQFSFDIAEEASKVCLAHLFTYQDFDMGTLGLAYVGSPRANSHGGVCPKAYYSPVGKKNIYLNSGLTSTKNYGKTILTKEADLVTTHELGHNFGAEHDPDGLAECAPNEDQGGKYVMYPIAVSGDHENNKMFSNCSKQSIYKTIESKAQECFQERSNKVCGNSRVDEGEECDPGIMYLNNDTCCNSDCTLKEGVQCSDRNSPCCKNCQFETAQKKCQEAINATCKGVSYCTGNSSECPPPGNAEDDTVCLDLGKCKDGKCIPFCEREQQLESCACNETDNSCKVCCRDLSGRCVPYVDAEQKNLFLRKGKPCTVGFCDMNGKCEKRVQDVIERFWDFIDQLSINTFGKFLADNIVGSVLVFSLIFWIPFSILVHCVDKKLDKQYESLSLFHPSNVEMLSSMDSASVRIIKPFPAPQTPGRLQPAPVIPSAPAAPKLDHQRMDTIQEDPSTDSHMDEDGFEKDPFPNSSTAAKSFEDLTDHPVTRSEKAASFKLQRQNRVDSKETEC
proKLK7 act – activators of human kallikrein-7 zymogen; P49862; purified proKLK7, EDANS-DABCYL substrate fluorescence; 100% is mature enzyme control, 0% vehicle; activation, % at 7 µM; 370,000 tested, 0.9% active;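 active = activation above the mean of all tested compounds plus 3 SD, computed per campaign excluding outliers beyond control limits, cut at about 13% in these data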
NR2E3 ag conf – confirmation of human NR2E3 agonists; shares compounds with NR2E3 ag-1; CHO-S mammalian two-hybrid NR2E3-NCOR, luciferase luminescence; inhibition, % at 3.98 µM; 2,300 tested, 51% active; AID 624378;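 active = average inhibition above a cutoff equal to the mean inhibition of all tested compounds plus one SD, cut at about 70% in these data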
VP16 counter – counter-screen for NR2E3 agonists: GAL4-VP16 reporter inhibitors | shares compounds with NR2E3 ag-1 | CHO-S GAL4-VP16 luciferase reporter, luminescence | inhibition, % at 3.98 µM | 2,300 tested, 29% active;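 active = mean inhibition above a cutoff equal to the average over all tested compounds plus one standard deviation, cut at about 70% in these data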;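 also: luciferase from a UAS reporter driven by GAL4-VP16 transactivation; higher means less reporter light so more repression of VP16 activity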
A number is an active result; i = inactive; nt = not tested or not shown. Shown are actives, neighbours in structure and some others; about 2.5% of the full set was active somewhere.

SMILES	NR2E3 ag-1	NR2E3 ag-2	ADAM10 inh	JMJD2C inh	ADAM17 inh	proKLK7 act	NR2E3 ag conf	VP16 counter
CC(=O)OC[C@]12CCC(C)=C[C@H]1O[C@@H]1[C@H](O)[C@@H](OC(C)=O)[C@@]2(C)[C@]12CO2	102	i	i	nt	i	i	100	99
CCC(C)C(NC(=O)CCCNC(=O)CCC(=O)OC1O[C@H]2OC3(C)CC[C@H]4[C@H](C)CCC(C1C)C24OO3)C(=O)O (stereo partly drawn)	95	i	i	i	i	i	94	71
CC(=NNC(=S)N1CC2CCC(CC2)C1)c1nccs1	96	nt	i	nt	i	i	100	85
CCC(=NCCOc1ccc(Cl)cc1)c1c(O)n(C)c(=O)n(C)c1=O	79	i	i	i	i	i	96	83
C[C@@H]1CC[C@H]2[C@@H](C)C(=O)O[C@@H]3O[C@@]4(C)CC[C@@H]1[C@]32OO4	i	i	i	i	i	i	nt	nt
S=P(N1CCCCCC1)(N1CC1)N1CC1	i	nt	i	nt	i	i	nt	nt
COc1ccc(-n2c(O)c(/C=C/C=Nc3ccccc3)c(=O)[nH]c2=O)cc1	i	i	i	i	i	i	nt	nt
NC(=S)c1cn(C2OC(CO)C(O)C2O)c2ncnc(N)c12 (stereo not drawn)	103	i	i	i	i	i	98	88
CC1=CC2OC3CC4OC(=O)C=CC=CC(=O)OCCC(C)C(O)C(=O)OCC2(CC1O)C4(C)C31CO1 (stereo not drawn)	99	nt	nt	nt	nt	nt	100	99
CC1=CC2OC3CC4OC(=O)C=CC=CC(C(C)O)OCC(O)C(C)CC(=O)OCC2(CC1O)C4(C)C31CO1 (stereo not drawn)	101	nt	i	nt	i	i	100	99
CCCCOP(=O)(OCCCC)/C(C#N)=C(/C)O	i	i	i	i	i	i	nt	nt
CC(=O)c1cn(Cc2ccccc2F)c2ccccc12	83	nt	i	i	i	i	90	75
CC(C)(C)c1cc([N+](=O)[O-])cc(C(C)(C)C)c1O	nt	i	i	i	i	i	nt	nt
COc1ccc(CC2NCC(O)C2OC(C)=O)cc1 (stereo not drawn)	105	nt	i	nt	i	i	99	99
CC(=NC(C)c1ccccc1)c1c(O)[nH]c(=O)[nH]c1=O (stereo not drawn)	i	i	i	i	i	i	nt	nt
CCNc1nc(Cl)nc(NC(C)C)n1	i	i	i	i	i	i	nt	nt
CCC(c1nnnn1Cc1ccccc1)N1CCC(n2c(=O)[nH]c3ccccc32)CC1 (stereo not drawn)	i	nt	i	nt	i	i	nt	nt
Nc1ncnc2c1ccn2[C@@H]1O[C@H](CO)[C@@H](O)[C@H]1O	100	i	i	i	i	i	98	89
N#CC(C#N)=NNc1ccc(-n2ccc(C(F)(F)F)n2)cc1	96	i	i	i	i	i	i	i
O=Cc1cn(Cc2ccccc2F)c2ccccc12	i	i	i	i	i	i	nt	nt
Clc1cccc(C2NCc3ccccc3-n3cccc32)c1 (stereo not drawn)	i	i	i	i	i	i	nt	nt
CCC(=NCCc1c[nH]c2ccccc12)c1c(O)n(C)c(=O)n(C)c1=O	73	i	i	i	i	i	87	77
COC(=O)C1=C(c2ccc(Cl)c(C(F)(F)F)c2)C[C@@H]2CC[C@H]1N2C(=O)NCCCOC(C)C	i	i	nt	nt	nt	nt	nt	nt
COc1ccc(CC(=O)N2CCN(C)CC2)cc1	i	i	i	i	i	i	nt	nt
CC(=O)c1cn(Cc2ccccc2C#N)c2ccccc12	75	i	i	i	i	i	88	85
N#CC1c2ccccc2-n2nncc2CN1C(=O)c1cccnc1 (stereo not drawn)	nt	nt	i	nt	i	i	nt	nt
CN1C(=O)N(C)C(=O)C2(Cc3cc(NC(=O)c4ccc(F)cc4)ccc3N3CCCC32)C1=O (stereo not drawn)	i	i	i	i	i	i	nt	nt
